In ChEMBL document CHEMBL1134416, “Statistical molecular design, parallel synthesis, and biological evaluation of a library of thrombin inhibitors” (J Med Chem, 2001):

Legend:
[1] = Estimation of membrane permeability by migration behavior in micellar media; type: ADME
In short: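 Capillary electrophoresis in MEKC mode on untreated fused-silica capillaries (50 µm i.d., 26.5 cm effective length), 300 V/cm, capillary at 37.0 ± 0.1 °C for log k′. Micellar electrolyte: 100 mM sodium cholate in sodium phosphate buffer pH 7.4, I = 0.05. Rinses with 0.1 M NaOH, water, then electrolyte before each run. Hydrodynamic injection at 20 mbar for 5 s. Read-out: log k′.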

[2] = Estimation of membrane permeability; type: ADME
[3] = target: Prothrombin (Homo sapiens, UniProt P00734); assay: Inhibitory activity against thrombin
[4] = target: T1, Serine protease 1 (Bos taurus, UniProt P00760); assay: Inhibitory activity against bovine Trypsin
T1 sequence (P00760 whole entry): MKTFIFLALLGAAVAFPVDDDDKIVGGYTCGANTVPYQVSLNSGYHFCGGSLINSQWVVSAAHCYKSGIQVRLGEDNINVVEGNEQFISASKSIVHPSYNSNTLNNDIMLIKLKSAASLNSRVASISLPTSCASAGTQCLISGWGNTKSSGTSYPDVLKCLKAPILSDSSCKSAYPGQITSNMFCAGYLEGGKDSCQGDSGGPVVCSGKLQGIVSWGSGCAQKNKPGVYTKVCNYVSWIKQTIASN
In short: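 Bovine trypsin at 0.25 mg/L final in 0.05 mol/L Tris-HCl pH 8.2 (20 °C) with 20 mM CaCl₂. Inhibitor at seven assay levels of […], preincubated 5 min with enzyme at 37 °C. S-2222 chromogenic substrate at assay levels of 15, 25 and 50 µM. A405 read every 10 s for 110 s. Ki obtained by linear regression.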

Structure (SMILES): COc1c(Cl)cc(Cl)cc1S(=O)(=O)Oc1cc(C)cc(OCCc2cccc(O)c2)c1
- CE logK' [1]: 1.57

Structure (SMILES): CCc1cc(OCCc2ccc(C(=N)N)cc2)cc(OS(=O)(=O)c2ccccc2)c1
- CE logK' [1]: 0.88
- pKa [2]: 10.9
- IC50 [3]: 25.1 nM

Structure (SMILES): CCc1cc(OCCc2ccc(CN)c(O)c2)cc(OS(=O)(=O)c2cccc(Cl)c2Cl)c1
- CE logK' [1]: 1.08
- pKa [2]: 8.3
- IC50 [3]: 11200 nM

Structure (SMILES): CCc1cc(OCCc2ccc(CN)cc2)cc(OS(=O)(=O)c2cc(C)ccc2OC)c1
- CE logK' [1]: 0.87
- pKa [2]: 9.3
- Ki [4]: 6.17 µM

Structure (SMILES): CCc1cc(OCCc2ccccc2)cc(OS(=O)(=O)c2cc(Cl)ccc2Cl)c1
- CE logK' [1]: 1.85

Structure (SMILES): Cc1cccc(S(=O)(=O)Oc2cccc(OCCc3ccc(CN)cc3)c2)c1
- CE logK' [1]: 0.89
- pKa [2]: 9.4
- IC50 [3]: 58900 nM

Structure (SMILES): COc1ccc(C)cc1S(=O)(=O)Oc1cccc(OCCc2ccc(C(=N)N)c(O)c2)c1
- CE logK' [1]: 1.08
- pKa [2]: 6.2
- IC50 [3]: 575 nM
- Ki [4]: 28.2 µM

Structure (SMILES): Cc1cc(OCCc2ccc(C(=N)N)c(O)c2)cc(OS(=O)(=O)c2cccc(C)c2)c1
- CE logK' [1]: 1.16
- pKa [2]: 6.3
- IC50 [3]: 135 nM
- Ki [4]: 32.4 µM

Structure (SMILES): COc1c(Cl)cc(Cl)cc1S(=O)(=O)Oc1cccc(OCCc2ccc(C(=N)N)cc2)c1
- CE logK' [1]: 0.96
- pKa [2]: 10.5
- IC50 [3]: 56.2 nM
- Ki [4]: 0.263 µM

Structure (SMILES): CCc1cc(OCCc2cccc(O)c2)cc(OS(=O)(=O)c2ccccc2)c1
- CE logK' [1]: 1.42

Structure (SMILES): COc1ccc(C)cc1S(=O)(=O)Oc1cccc(OCCc2ccccc2)c1
- CE logK' [1]: 1.4

Structure (SMILES): NCc1ccc(CCOc2cccc(OS(=O)(=O)c3ccccc3)c2)cc1O
- CE logK' [1]: 0.85
- pKa [2]: 8.3
- IC50 [3]: 10700 nM

Structure (SMILES): Cc1cc(OCCc2ccc(CN)cc2)cc(OS(=O)(=O)c2cccc(Cl)c2Cl)c1
- CE logK' [1]: 0.97
- pKa [2]: 9
- IC50 [3]: 1230 nM

Structure (SMILES): O=S(=O)(Oc1cccc(OCCc2cccc(O)c2)c1)c1cccc(Cl)c1Cl
- CE logK' [1]: 1.41

Structure (SMILES): CCc1cc(OCCc2cccc(O)c2)cc(OS(=O)(=O)c2cc(C)ccc2OC)c1
- CE logK' [1]: 1.3

Structure (SMILES): CCc1cc(OCCc2ccc(C(=N)N)c(O)c2)cc(OS(=O)(=O)c2cc(Cl)cc(Cl)c2OC)c1
- CE logK' [1]: 1.27
- pKa [2]: 6.3

Structure (SMILES): Cc1cc(OCCc2ccc(CN)c(O)c2)cc(OS(=O)(=O)c2cc(Cl)ccc2Cl)c1
- CE logK' [1]: 0.98
- pKa [2]: 8.6
- IC50 [3]: 933 nM

Structure (SMILES): Cc1cc(OCCc2ccccc2)cc(OS(=O)(=O)c2ccccc2)c1
- CE logK' [1]: 1.51
